Legend:
Details in all cases: in vivo
Rattus norvegicus [1] = experiment: Distribution (percent dose/g of tissue) of radioactivity 24 hr after intravenous administration of [125I]-labeled compound in rat spleen; assay type: ADME, organism-based
Summary of the method: (§1)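 Radioiodinated ester given IV to adult female Sprague–Dawley rats (200–300 g), 5–50 μCi per animal, 3–5 rats per compound. Rats killed by exsanguination under ether at 24 h. Organs blotted, large ones minced, weighed samples gamma-counted in well scintillation counter (84% efficiency). Value is % administered dose per g tissue, background-corrected; mean with SEM.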

Rattus norvegicus [2] = experiment: Distribution (percent dose/g of tissue) of radioactivity 24 hr after intravenous administration of [125I]-labeled compound in rat plasma; assay type: ADME, organism-based; summary of the method: as §1
Rattus norvegicus [3] = experiment: Distribution (percent dose/g of tissue) of radioactivity 24 hr after intravenous administration of [125I]-labeled compound in rat lung; assay type: ADME, organism-based; summary of the method: as §1
Rattus norvegicus [4] = experiment: Distribution (percent dose/g of tissue) of radioactivity 24 hr after intravenous administration of [125I]-labeled compound in rat heart; assay type: ADME, organism-based; summary of the method: as §1
Rattus norvegicus [5] = experiment: Distribution (percent dose/g of tissue) of radioactivity 24 hr after intravenous administration of [125I]-labeled compound in rat blood; assay type: ADME, organism-based; summary of the method: as §1
Rattus norvegicus [6] = experiment: Distribution (percent dose/g of tissue) of radioactivity 24 hr after intravenous administration of [125I]-labeled compound in rat ovary; assay type: ADME, organism-based, Female gonad; summary of the method: as §1
Rattus norvegicus [7] = experiment: Distribution (percent dose/g of tissue) of radioactivity 24 hr after intravenous administration of [125I]-labeled compound in rat adrenal cortex; assay type: ADME, organism-based; summary of the method: as §1
Rattus norvegicus [8] = experiment: Distribution (percent dose/g of tissue) of radioactivity 24 hr after intravenous administration of [125I]-labeled compound in rat liver; assay type: ADME, organism-based; summary of the method: as §1
Rattus norvegicus [9] = experiment: Distribution (percent dose/g of tissue) of radioactivity 24 hr after intravenous administration of [125I]-labeled compound in rat thyroid; assay type: ADME, organism-based, Thyroid gland; summary of the method: as §1
Rattus norvegicus [10] = experiment: Distribution (percent dose/g of tissue) of radioactivity 24 hr after intravenous administration of [125I]-labeled compound to rat thyroid; assay type: ADME, organism-based, Thyroid gland; summary of the method: as §1
Rattus norvegicus [11] = experiment: Distribution (percent dose/g of tissue) of radioactivity 24 hr after intravenous administration of [125I]-labeled compound to rat spleen; assay type: ADME, organism-based; summary of the method: as §1
Rattus norvegicus [12] = experiment: Distribution (percent dose/g of tissue) of radioactivity 24 hr after intravenous administration of [125I]-labeled compound to rat blood; assay type: ADME, organism-based; summary of the method: as §1

| SMILES | Activity (Rattus norvegicus [1]) | Activity (Rattus norvegicus [2]) | Activity (Rattus norvegicus [3]) | Activity (Rattus norvegicus [4]) | Activity (Rattus norvegicus [5]) | Activity (Rattus norvegicus [6]) | Activity (Rattus norvegicus [7]) | Activity (Rattus norvegicus [8]) | Activity (Rattus norvegicus [9]) | Activity (Rattus norvegicus [10]) | Activity (Rattus norvegicus [11]) | Activity (Rattus norvegicus [12]) |
| --- | --- | --- | --- | --- | --- | --- | --- | --- | --- | --- | --- | --- |
| CC(C)CCCC(C)C1CCC2C3CC=C4CC(OC(=O)Cc5ccccc5I)CCC4(C)C3CCC12C (centres undefined) | 1.31 % dose (g of tissue)-1 | 0.29 % dose (g of tissue)-1 | 0.43 % dose (g of tissue)-1 | 0.15 % dose (g of tissue)-1 | 0.21 % dose (g of tissue)-1 | 5.97 % dose (g of tissue)-1 | 9.19 % dose (g of tissue)-1 | 3.99 % dose (g of tissue)-1 | 46.31 % dose (g of tissue)-1 | – | – | – |
| CC(C)CCCC(C)C1CCC2C3CC=C4CC(OC(=O)Cc5cccc(I)c5)CCC4(C)C3CCC12C (centres undefined) | 0.77 % dose (g of tissue)-1 | 0.24 % dose (g of tissue)-1 | 0.27 % dose (g of tissue)-1 | 0.11 % dose (g of tissue)-1 | 0.14 % dose (g of tissue)-1 | 5.05 % dose (g of tissue)-1 | 3.4 % dose (g of tissue)-1 | 2.11 % dose (g of tissue)-1 | 32.62 % dose (g of tissue)-1 | – | – | – |
| CC(C)CCCC(C)C1CCC2C3CC=C4CC(OC(=O)c5ccccc5I)CCC4(C)C3CCC12C (centres undefined) | 1.89 % dose (g of tissue)-1 | 0.8 % dose (g of tissue)-1 | 0.94 % dose (g of tissue)-1 | 0.21 % dose (g of tissue)-1 | 0.44 % dose (g of tissue)-1 | 13.68 % dose (g of tissue)-1 | 14.67 % dose (g of tissue)-1 | 5.18 % dose (g of tissue)-1 | 1.96 % dose (g of tissue)-1 | – | – | – |
| CC(C)CCCC(C)C1CCC2C3CC=C4CC(OC(=O)Cc5ccc(I)cc5)CCC4(C)C3CCC12C (centres undefined) | 0.5 % dose (g of tissue)-1 | 1.88 % dose (g of tissue)-1 | 0.65 % dose (g of tissue)-1 | 0.33 % dose (g of tissue)-1 | 1.02 % dose (g of tissue)-1 | 2.32 % dose (g of tissue)-1 | 3.29 % dose (g of tissue)-1 | 1.25 % dose (g of tissue)-1 | 27.09 % dose (g of tissue)-1 | – | – | – |
| CC(C)CCCC(C)C1CCC2C3CC=C4CC(OC(=O)c5cc(I)c(I)c(I)c5)CCC4(C)C3CCC12C (centres undefined) | – | 1.01 % dose (g of tissue)-1 | 0.97 % dose (g of tissue)-1 | 0.2 % dose (g of tissue)-1 | 0.54 % dose (g of tissue)-1 | 12.53 % dose (g of tissue)-1 | 7.48 % dose (g of tissue)-1 | 4.8 % dose (g of tissue)-1 | – | 6.06 % dose (g of tissue)-1 | 2.98 % dose (g of tissue)-1 | – |
| CC(C)CCCC(C)C1CCC2C3CC=C4CC(OC(=O)c5cccc(I)c5)CCC4(C)C3CCC12C (centres undefined) | 1.86 % dose (g of tissue)-1 | 0.55 % dose (g of tissue)-1 | 0.46 % dose (g of tissue)-1 | 0.16 % dose (g of tissue)-1 | – | 15.7 % dose (g of tissue)-1 | 12.76 % dose (g of tissue)-1 | 5.03 % dose (g of tissue)-1 | 7.3 % dose (g of tissue)-1 | – | – | 0.3 % dose (g of tissue)-1 |
| CC(C)CCCC(C)C1CCC2C3CC=C4CC(OC(=O)CCCc5ccc(I)cc5)CCC4(C)C3CCC12C (centres undefined) | 0.16 % dose (g of tissue)-1 | 1.51 % dose (g of tissue)-1 | 0.4 % dose (g of tissue)-1 | 0.25 % dose (g of tissue)-1 | 0.87 % dose (g of tissue)-1 | 3.23 % dose (g of tissue)-1 | 1.94 % dose (g of tissue)-1 | 0.36 % dose (g of tissue)-1 | 30.09 % dose (g of tissue)-1 | – | – | – |
| CC(C)CCCC(C)C1CCC2C3CC=C4CC(OC(=O)c5ccc(I)cc5)CCC4(C)C3CCC12C (centres undefined) | 1.49 % dose (g of tissue)-1 | 0.36 % dose (g of tissue)-1 | 0.94 % dose (g of tissue)-1 | 0.11 % dose (g of tissue)-1 | – | 6.21 % dose (g of tissue)-1 | 3.86 % dose (g of tissue)-1 | 3.28 % dose (g of tissue)-1 | 6.92 % dose (g of tissue)-1 | – | – | 0.2 % dose (g of tissue)-1 |
| CC(C)CCCC(C)C1CCC2C3CC=C4CC(OC(=O)c5cc(I)cc(I)c5I)CCC4(C)C3CCC12C (centres undefined) | – | 1.02 % dose (g of tissue)-1 | 0.7 % dose (g of tissue)-1 | – | 0.57 % dose (g of tissue)-1 | 16.19 % dose (g of tissue)-1 | 9.03 % dose (g of tissue)-1 | 5.11 % dose (g of tissue)-1 | – | 2.63 % dose (g of tissue)-1 | 1.68 % dose (g of tissue)-1 | – |
| CC(C)CCCC(C)C1CCC2C3CC=C4CC(OC(=O)CCc5ccc(I)cc5)CCC4(C)C3CCC12C (centres undefined) | 0.51 % dose (g of tissue)-1 | 0.16 % dose (g of tissue)-1 | 0.5 % dose (g of tissue)-1 | 0.08 % dose (g of tissue)-1 | 0.13 % dose (g of tissue)-1 | 1.35 % dose (g of tissue)-1 | 3.56 % dose (g of tissue)-1 | 0.42 % dose (g of tissue)-1 | 67.52 % dose (g of tissue)-1 | – | – | – |
